# Results from ChEMBL document CHEMBL1147069, “Gambogic amide, a selective agonist for TrkA receptor that possesses robust neurotrophic activity, prevents neuronal cell death” (Proc Natl Acad Sci U S A, 2007).
# Active and inactive are the calls of the source. The rule behind the calls is not given here.
# What was measured:
# [1] = test system: PC-12; test: Induction of neurite outgrowth in rat PC12 cells at 0.5 uM after 5 days; format: functional, cell-based
# How it was run: (§1)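 PC12 cells were seeded at 1 × 10^4 per well on poly-L-lysine and grown 24 h, then treated with compounds (0.5 μM, or 10–50 nM in dose series) or NGF for 5 days, with medium replenished every other day. Neurites were counted as processes longer than two cell bodies. Three independent experiments.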
# [2] = test system: SN56; test: Suppression of staurosporine-initiated apoptosis in mouse SN56 cells at 0.5 uM; format: functional, cell-based
# How it was run: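 Murine SN56 basal forebrain cells and their rat-TrkA stably transfected line T17 (DMEM, 1 mM pyruvate, 10% FBS; T17 with 300 μg/ml G418). Cells were preincubated with 0.5 μM compound, then given 1 μM staurosporine for 9 h. Apoptosis was read with the caspase-3-activated dye MR(DEVD)2 (10 μM, last hour) plus Hoechst counterstain after fixation. Three independent experiments, mean ± SD.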
# [3] = target: High affinity nerve growth factor receptor (Rattus norvegicus) (UniProt P35739); test: Induction of TrkA phosphorylation in rat hippocampal neurons at 0.5 uM after 30 mins; format: tissue-based; details: Hippocampus
# How it was run: (§2)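 Primary hippocampal neurons were treated with 0.5 μM compounds for 30 min; lysates were immunoblotted with anti-phospho-Trk Y490 antibody. Repeated more than three times.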
# [4] = test system: TrkB-stable; test: Induction of PI3K signaling activation in TrkB-stable cells; format: cell-based
# [5] = test system: TrkB-stable; test: Induction of MAPK signaling activation in TrkB-stable cells; format: cell-based
# [6] = Suppression of staurosporine-initiated apoptosis in mouse T17 cells at 0.5 uM
# [7] = test system: T17; test: Induction of MAPK phosphorylation in mouse T17 cells
# [8] = target: High affinity nerve growth factor receptor (Rattus norvegicus) (UniProt P35739); test: Induction of Akt phosphorylation in rat primary hippocampal neurons; format: tissue-based; details: Hippocampus
# How it was run: (§3)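 Hippocampal neurons were given 0.5 μM compound for 5–180 min (time course), or a dose range for 30 min, with 50 ng/ml NGF for comparison. Akt phosphorylation was detected by immunoblotting with phospho-Akt (473/308) antibodies.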
# [9] = test system: T17; test: […] in staurosporine-initiated apoptosis in mouse T17 cells at 0.5 uM
# [10] = test system: Rattus norvegicus; test: Neuroprotective effect in rat MCAO model assessed as decrease in cerebral blood flow at 2 mg/kg within 5 mins; format: functional, Brain; parameters: scale not given: the % may be the effect or the level left
# How it was run: (§4)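 Adult male rats underwent 2 h transient MCAO; vehicle or 2 mg/kg was given 5 min before reperfusion onset. Relative cerebral blood flow over ipsilateral parietal cortex was measured by laser-Doppler flowmetry versus preischemic levels. Values are mean ± SD, compared by Student's t test.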
# [11] = test system: Rattus norvegicus; test: Neuroprotective effect in rat MCAO model assessed as increase in cerebral blood flow at 2 mg/kg after 120 mins of filament withdrawal; format: functional, Brain; how it was run: as §4
# [12] = test system: Hippocampal neurone; test: Neuroprotective effect in glutamate-induced cell death in rat hippocampal neurons after 30 mins; format: functional, tissue-based; details: Hippocampus
# How it was run: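 Primary hippocampal neurons were pretreated with compounds for 30 min, then exposed to 50 μM glutamate for 16 h. Apoptosis was quantified with the MR(DEVD)2 caspase-3 dye; NGF served as positive control. Three independent experiments, mean ± SD.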
# [13] = target: High affinity nerve growth factor receptor (Homo sapiens) (UniProt P04629); test: Stimulation of TrkA dimerization co-transfected in HEK293 cells at 0.5 uM after 30 mins by immunoblotting analysis in presence of green fluorescent protein; format: cell-based
# How it was run: (§5)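 HEK293 cells were cotransfected with GFP-TrkA plus HA-TrkA or HA-TrkB, then treated with 0.5 μM compound for 30 min. GFP-TrkA was immunoprecipitated with anti-GFP and coprecipitated receptor detected by anti-HA immunoblot.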
# [14] = target: High affinity nerve growth factor receptor (Homo sapiens) (UniProt P04629); test: Binding affinity to recombinant GST-TrkA
# How it was run: (§6)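 Recombinant GST-TrkA, GST-TrkB or GST-TrkC proteins tested in an in vitro binding assay with the compounds; experiments were repeated more than three times.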
# [15] = target: BDNF/NT-3 growth factors receptor (Homo sapiens) (UniProt Q16620); test: Binding affinity to recombinant GST-TrkB; how it was run: as §6
# [16] = target: NT-3 growth factor receptor (Homo sapiens) (UniProt Q16288); test: Binding affinity to recombinant GST-TrkC; how it was run: as §6
# [17] = target: Mitogen-activated protein kinase 3 (Homo sapiens) (UniProt P27361); test: Induction of ERK1 phosphorylation
# [18] = target: Mitogen-activated protein kinase 1 (Homo sapiens) (UniProt P28482); test: Induction of ERK2 phosphorylation
# [19] = target: High affinity nerve growth factor receptor (Homo sapiens) (UniProt P04629); test: Binding affinity to TrkA
# How it was run: (§7)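 GFP-tagged TrkA (wild-type or kinase-dead) expressed in transfected HEK293 cells; lysates bound to gambogic amide immobilised on Affi-Gel 102 through an amide bond. For Kd, TrkA-loaded beads were competed with increasing free compound. After extensive washing, bead-bound protein was immunoblotted with anti-GFP and quantitated densitometrically.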
# [20] = target: High affinity nerve growth factor receptor (Homo sapiens) (UniProt P04629); test: Binding affinity to TrkA kinase; how it was run: as §7
# [21] = target: BDNF/NT-3 growth factors receptor (Homo sapiens) (UniProt Q16620); test: Binding affinity to TrkB
# [22] = target: NT-3 growth factor receptor (Homo sapiens) (UniProt Q16288); test: Binding affinity to TrkC
# [23] = target: High affinity nerve growth factor receptor (Rattus norvegicus) (UniProt P35739); test: Induction of Akt phosphorylation in rat primary hippocampal neurons at 0.5 uM; details: Hippocampus, TDE = time-dependent effect; how it was run: as §3
# [24] = target: High affinity nerve growth factor receptor (Rattus norvegicus) (UniProt P35739); test: Induction of Akt phosphorylation in rat primary hippocampal neurons after 30 mins; format: tissue-based; details: Hippocampus; how it was run: as §3
# [25] = test system: PC-12; test: Induction of neurite outgrowth in rat PC12 cells; format: functional, cell-based; how it was run: as §1
# [26] = test system: PC-12; test: Blockade of induction of neurite outgrowth in rat PC12 cells in presence of K252a; format: functional, cell-based
# [27] = test system: Mus musculus; test: Neuroprotective effect on C57BL/6 mouse hippocampal CA1 region assessed as decrease in kainic acid-induced neuronal cell death at 2 mg/kg, sc after 5 days; format: functional; parameters: scale not given: the % may be the effect or the level left; details: route subcutaneous
# How it was run: (§8)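 C57BL/6 mice were given 2 mg/kg s.c., followed by 25 mg/kg kainic acid. After 5 days, mice were perfused and 5 μm brain sections cut. Hippocampal apoptosis was quantified by TUNEL with DAPI counterstain.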
# [28] = test system: Mus musculus; test: Neuroprotective effect on C57BL/6 mouse hippocampal CA3 region assessed as decrease in kainic acid-induced neuronal cell death at 2 mg/kg, sc after 5 days; format: functional; parameters: scale not given: the % may be the effect or the level left; details: route subcutaneous; how it was run: as §8
# [29] = test system: HEK293; test: Stimulation of TrkA and TrkB dimerization co-transfected in HEK293 cells at 0.5 uM after 30 mins by immunoblotting analysis; format: cell-based; how it was run: as §5
# [30] = target: Tumor necrosis factor receptor superfamily member 16 (Homo sapiens) (UniProt P08138); test: Binding affinity to p75NTR
# [31] = target: Receptor tyrosine-protein kinase erbB-3 (Homo sapiens) (UniProt P21860); test: Binding affinity to ErbB3
# [32] = target: Epidermal growth factor receptor (Homo sapiens) (UniProt P00533); test: Binding affinity to EGFR
# [33] = test system: Hippocampal neurone; test: Neuroprotective effect in oxygen-glucose deprivation triggered cell death in rat hippocampal neurons after 30 mins; format: functional, tissue-based; details: Hippocampus
# How it was run: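 Primary hippocampal neurons were pretreated with compounds or NGF 30 min before oxygen–glucose deprivation; apoptosis was assayed 3 h later, including a dose titration. Three independent experiments, mean ± SD.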
# [34] = target: High affinity nerve growth factor receptor (Rattus norvegicus) (UniProt P35739); test: Induction of TrkA tyrosine phosphorylation in rat hippocampal neurons at 0.5 uM after 30 mins by immunoblotting staining; format: tissue-based; details: Hippocampus; how it was run: as §2
# [35] = organism: Rattus norvegicus; test: Induction of TrkA Y751 tyrosine phosphorylation in rat hippocampal neurons at 0.5 uM after 30 mins by immunoblotting staining; format: tissue-based; details: Hippocampus
# [36] = organism: Rattus norvegicus; test: Reversal of TrkA Y490 phosphorylation in rat hippocampal neurons at 0.5 uM after 30 mins in presence of K252a; format: tissue-based; details: Hippocampus
# [37] = organism: Rattus norvegicus; test: Reversal of TrkA Y751 phosphorylation in rat hippocampal neurons at 0.5 uM after 30 mins in presence of K252a; format: tissue-based; details: Hippocampus
# [38] = target: High affinity nerve growth factor receptor (Rattus norvegicus) (UniProt P35739); test: Reversal of TrkA phosphorylation in rat hippocampal neurons at 0.5 uM after 30 mins in presence of K252a; format: tissue-based; details: Hippocampus
# [39] = target: High affinity nerve growth factor receptor (Homo sapiens) (UniProt P04629); test: Induction of TrkA tyrosine phosphorylation in transfected HEK293 cells; format: cell-based
# [40] = target: BDNF/NT-3 growth factors receptor (Homo sapiens) (UniProt Q16620); test: Induction of TrkB tyrosine phosphorylation in transfected HEK293 cells; format: cell-based
# [41] = target: NT-3 growth factor receptor (Homo sapiens) (UniProt Q16288); test: Induction of TrkC tyrosine phosphorylation in transfected HEK293 cells; format: cell-based
# [42] = target: RAC-alpha serine/threonine-protein kinase (Mus musculus) (UniProt P31750); test: Induction of Akt phosphorylation in mouse T17 cells
# [43] = target: Mitogen-activated protein kinase 3 (Mus musculus) (UniProt Q63844); test: Induction of ERK1 phosphorylation in mouse T17 cells
# [44] = target: Mitogen-activated protein kinase 1 (Mus musculus) (UniProt P63085); test: Induction of ERK2 phosphorylation in mouse T17 cells
# Chain of NT-3 growth factor receptor (Homo sapiens) (Q16288 32-839 limits assumed): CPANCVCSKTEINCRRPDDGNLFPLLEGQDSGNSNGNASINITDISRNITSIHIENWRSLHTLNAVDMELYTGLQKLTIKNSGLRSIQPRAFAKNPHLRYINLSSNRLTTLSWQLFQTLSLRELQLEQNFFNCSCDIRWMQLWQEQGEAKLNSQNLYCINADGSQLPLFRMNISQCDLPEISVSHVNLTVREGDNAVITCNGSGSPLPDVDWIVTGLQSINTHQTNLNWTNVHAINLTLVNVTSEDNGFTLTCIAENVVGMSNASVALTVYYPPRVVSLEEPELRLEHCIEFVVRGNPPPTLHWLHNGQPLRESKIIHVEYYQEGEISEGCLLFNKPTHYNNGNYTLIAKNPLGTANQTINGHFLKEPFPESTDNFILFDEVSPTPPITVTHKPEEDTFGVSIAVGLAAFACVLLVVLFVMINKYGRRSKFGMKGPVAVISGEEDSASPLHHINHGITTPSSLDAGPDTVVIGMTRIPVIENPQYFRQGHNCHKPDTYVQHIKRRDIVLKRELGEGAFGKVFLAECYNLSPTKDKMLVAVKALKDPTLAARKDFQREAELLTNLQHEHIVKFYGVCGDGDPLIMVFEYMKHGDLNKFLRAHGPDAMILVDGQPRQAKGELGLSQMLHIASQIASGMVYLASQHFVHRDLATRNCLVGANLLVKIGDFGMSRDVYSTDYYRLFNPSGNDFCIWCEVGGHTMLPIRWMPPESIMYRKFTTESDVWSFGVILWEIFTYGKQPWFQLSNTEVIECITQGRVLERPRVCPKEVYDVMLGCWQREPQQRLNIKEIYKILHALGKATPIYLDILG
# Chain of BDNF/NT-3 growth factors receptor (Homo sapiens) (Q16620 32-822 limits assumed): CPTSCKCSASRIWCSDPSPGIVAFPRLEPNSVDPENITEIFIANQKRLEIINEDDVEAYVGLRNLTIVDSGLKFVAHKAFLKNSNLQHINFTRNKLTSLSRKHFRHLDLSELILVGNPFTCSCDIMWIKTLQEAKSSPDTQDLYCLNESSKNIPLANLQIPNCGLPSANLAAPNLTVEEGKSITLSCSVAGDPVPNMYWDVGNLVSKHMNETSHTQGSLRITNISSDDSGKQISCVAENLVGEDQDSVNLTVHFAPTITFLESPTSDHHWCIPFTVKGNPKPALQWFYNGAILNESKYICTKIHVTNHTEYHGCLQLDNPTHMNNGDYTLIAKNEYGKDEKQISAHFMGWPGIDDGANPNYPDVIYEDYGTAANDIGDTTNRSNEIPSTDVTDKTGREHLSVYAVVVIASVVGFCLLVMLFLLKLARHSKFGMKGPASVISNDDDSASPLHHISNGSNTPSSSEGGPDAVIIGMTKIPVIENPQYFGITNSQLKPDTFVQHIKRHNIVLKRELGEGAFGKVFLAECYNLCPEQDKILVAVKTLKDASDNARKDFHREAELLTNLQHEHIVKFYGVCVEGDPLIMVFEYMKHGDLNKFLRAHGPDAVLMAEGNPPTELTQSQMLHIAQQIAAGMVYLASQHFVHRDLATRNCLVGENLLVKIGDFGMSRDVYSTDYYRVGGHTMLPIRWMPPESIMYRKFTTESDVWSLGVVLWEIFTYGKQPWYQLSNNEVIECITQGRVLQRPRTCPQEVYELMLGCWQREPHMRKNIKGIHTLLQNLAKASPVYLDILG
# Chain of High affinity nerve growth factor receptor (Homo sapiens) (P04629 33-796 limits assumed): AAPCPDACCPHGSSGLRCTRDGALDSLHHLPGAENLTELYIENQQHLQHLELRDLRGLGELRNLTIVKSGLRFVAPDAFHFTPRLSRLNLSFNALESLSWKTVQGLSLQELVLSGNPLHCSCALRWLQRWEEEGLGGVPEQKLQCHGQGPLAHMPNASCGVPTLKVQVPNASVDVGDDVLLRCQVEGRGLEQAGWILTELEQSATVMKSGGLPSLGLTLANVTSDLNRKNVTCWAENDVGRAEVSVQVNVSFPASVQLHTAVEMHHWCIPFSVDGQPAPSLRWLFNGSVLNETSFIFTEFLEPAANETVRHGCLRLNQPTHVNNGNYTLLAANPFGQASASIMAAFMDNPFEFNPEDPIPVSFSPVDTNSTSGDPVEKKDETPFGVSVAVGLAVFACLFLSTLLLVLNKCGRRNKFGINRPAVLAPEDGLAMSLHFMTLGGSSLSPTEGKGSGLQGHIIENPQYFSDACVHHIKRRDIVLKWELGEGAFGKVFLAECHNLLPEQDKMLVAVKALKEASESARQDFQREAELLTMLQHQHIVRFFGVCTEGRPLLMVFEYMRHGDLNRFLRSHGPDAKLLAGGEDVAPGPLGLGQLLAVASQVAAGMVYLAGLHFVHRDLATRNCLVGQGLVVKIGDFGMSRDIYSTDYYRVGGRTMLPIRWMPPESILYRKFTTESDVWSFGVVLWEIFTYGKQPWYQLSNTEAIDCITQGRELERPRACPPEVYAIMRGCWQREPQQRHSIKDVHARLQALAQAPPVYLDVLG
# Chain of High affinity nerve growth factor receptor (Rattus norvegicus) (P35739 whole entry): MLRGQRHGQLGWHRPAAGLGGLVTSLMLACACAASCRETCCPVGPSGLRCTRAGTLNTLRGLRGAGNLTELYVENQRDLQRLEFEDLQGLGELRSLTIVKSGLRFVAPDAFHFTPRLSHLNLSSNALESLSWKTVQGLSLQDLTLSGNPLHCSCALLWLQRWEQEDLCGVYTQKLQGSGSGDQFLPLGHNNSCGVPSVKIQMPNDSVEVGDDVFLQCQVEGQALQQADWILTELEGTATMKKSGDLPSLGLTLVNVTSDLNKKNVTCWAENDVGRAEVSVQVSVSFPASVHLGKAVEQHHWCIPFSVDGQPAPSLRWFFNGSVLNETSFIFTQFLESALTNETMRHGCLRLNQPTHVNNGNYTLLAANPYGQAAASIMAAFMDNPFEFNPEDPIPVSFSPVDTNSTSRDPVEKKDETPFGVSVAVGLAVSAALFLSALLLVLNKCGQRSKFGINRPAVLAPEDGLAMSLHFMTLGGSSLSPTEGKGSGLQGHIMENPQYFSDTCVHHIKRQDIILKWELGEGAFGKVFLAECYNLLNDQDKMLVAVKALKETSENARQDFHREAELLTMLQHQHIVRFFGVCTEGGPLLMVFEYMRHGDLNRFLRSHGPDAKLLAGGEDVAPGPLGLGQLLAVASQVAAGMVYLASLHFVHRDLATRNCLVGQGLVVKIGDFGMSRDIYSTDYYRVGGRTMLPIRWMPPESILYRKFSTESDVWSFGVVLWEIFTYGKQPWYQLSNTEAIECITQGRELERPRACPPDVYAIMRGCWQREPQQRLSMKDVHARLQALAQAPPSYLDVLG
# Chain of Mitogen-activated protein kinase 3 (Homo sapiens) (P27361 whole entry): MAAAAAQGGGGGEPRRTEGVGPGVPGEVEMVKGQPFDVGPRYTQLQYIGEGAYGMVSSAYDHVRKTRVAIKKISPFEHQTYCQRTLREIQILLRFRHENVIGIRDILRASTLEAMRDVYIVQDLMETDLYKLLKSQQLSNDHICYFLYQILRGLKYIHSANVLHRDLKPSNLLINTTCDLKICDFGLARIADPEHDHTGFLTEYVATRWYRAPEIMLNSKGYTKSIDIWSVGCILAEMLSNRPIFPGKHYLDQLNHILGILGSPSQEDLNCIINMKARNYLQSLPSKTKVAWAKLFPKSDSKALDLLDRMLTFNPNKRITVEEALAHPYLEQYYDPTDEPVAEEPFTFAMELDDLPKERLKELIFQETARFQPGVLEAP
# Chain of Mitogen-activated protein kinase 1 (Homo sapiens) (P28482 whole entry): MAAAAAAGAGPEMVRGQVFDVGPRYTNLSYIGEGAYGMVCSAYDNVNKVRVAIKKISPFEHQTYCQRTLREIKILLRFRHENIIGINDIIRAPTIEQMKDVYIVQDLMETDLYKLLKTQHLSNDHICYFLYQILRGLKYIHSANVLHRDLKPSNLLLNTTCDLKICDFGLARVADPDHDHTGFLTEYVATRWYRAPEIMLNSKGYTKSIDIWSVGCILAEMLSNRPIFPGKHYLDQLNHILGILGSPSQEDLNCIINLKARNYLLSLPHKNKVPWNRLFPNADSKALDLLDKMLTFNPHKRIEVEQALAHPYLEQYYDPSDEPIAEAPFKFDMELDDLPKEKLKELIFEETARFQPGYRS
# Chain of Tumor necrosis factor receptor superfamily member 16 (Homo sapiens) (P08138 whole entry): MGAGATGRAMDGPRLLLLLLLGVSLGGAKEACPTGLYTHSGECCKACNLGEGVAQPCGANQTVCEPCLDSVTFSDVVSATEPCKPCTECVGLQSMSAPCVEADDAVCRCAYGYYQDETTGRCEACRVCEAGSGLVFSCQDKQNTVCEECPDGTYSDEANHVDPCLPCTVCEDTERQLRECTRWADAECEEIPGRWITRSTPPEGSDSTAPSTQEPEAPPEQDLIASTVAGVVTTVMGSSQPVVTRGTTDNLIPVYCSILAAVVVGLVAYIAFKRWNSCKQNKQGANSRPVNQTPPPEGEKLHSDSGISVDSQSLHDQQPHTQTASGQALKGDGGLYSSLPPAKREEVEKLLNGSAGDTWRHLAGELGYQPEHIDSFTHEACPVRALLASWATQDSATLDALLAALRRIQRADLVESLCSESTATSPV
# Chain of RAC-alpha serine/threonine-protein kinase (Mus musculus) (P31750 whole entry, looked up): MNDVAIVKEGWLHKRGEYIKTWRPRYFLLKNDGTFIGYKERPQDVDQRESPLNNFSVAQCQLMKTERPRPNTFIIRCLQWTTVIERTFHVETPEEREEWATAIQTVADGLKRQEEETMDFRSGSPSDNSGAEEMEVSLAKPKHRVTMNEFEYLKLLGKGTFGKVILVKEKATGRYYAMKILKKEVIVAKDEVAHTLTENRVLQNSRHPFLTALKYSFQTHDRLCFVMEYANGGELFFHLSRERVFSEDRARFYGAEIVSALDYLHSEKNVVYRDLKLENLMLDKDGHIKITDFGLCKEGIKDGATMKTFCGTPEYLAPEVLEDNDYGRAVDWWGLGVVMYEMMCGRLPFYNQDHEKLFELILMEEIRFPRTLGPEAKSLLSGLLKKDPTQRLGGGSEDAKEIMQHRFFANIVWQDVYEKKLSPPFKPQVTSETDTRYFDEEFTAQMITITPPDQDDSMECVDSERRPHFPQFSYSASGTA
smiles,measurement,setting,value
COC(=O)/C(C)=C\C[C@@]12OC(C)(C)C3C[C@@H](C=C4C(=O)c5c(OC)c6c(c(CC=C(C)C)c5O[C@]431)O[C@](C)(CCC=C(C)C)C=C6)C2=O,Activity,[1],inactive
same,Activity,[2],Active
same,Activity,[3],inactive
same,Activity,[4],Active
same,Activity,[5],Active
same,EC50,[6],120 nM
CC(C)=CCC[C@]1(C)C=Cc2c(O)c3c(c(CC=C(C)C)c2O1)O[C@]12C(=C[C@@H]4CC1C(C)(C)O[C@@]2(C/C=C(/C)C(=O)O)C4O)C3=O (some centres undefined),Activity,[1],Active
same,Activity,[2],Active
same,Activity,[3],inactive
same,Activity,[4],Active
same,Activity,[5],Active
same,EC50,[6],200 nM
CC(=O)Oc1c2c(c(CC=C(C)C)c3c1C(=O)C1=C[C@@H]4CC5C(C)(C)O[C@@](C/C=C(\C)C(=O)O)(C4=O)[C@@]15O3)O[C@](C)(CCC=C(C)C)C=C2,Activity,[2],Active
same,Activity,[3],inactive
same,Activity,[4],Active
same,Activity,[5],Active
CC(C)=CCC[C@]1(C)C=Cc2c(O)c3c(c(CC=C(C)C)c2O1)O[C@]12C(C[C@@H]4CC1C(C)(C)O[C@@]2(C/C=C(/C)C(=O)O)C4O)C3=O (some centres undefined),Activity,[2],Active
same,Activity,[3],inactive
same,Activity,[4],Active
same,Activity,[5],Active
same,Activity,[7],inactive
CC(C)CCC[C@]1(C)C=Cc2c(O)c3c(c(CCC(C)C)c2O1)O[C@]12C(C[C@@H]4CC1C(C)(C)O[C@@]2(CCC(C)C(=O)O)C4O)C3=O (some centres undefined),Activity,[8],Active
same,Activity,[2],Active
same,Activity,[3],inactive
same,Activity,[4],Active
same,Activity,[5],Active
same,Activity,[7],inactive
same,Activity,[9],Active
CC(C)=CCC[C@]1(C)C=Cc2c(O)c3c(c(CC=C(C)C)c2O1)O[C@]12C(=C[C@@H]4C[C@H]1C(C)(C)O[C@@]2(C/C=C(/C)C(=O)O)C4=O)C3=O [GAMBOGIC ACID],Activity,[8],Active
same,Activity,[1],inactive
same,Activity,[10],24.41%
same,Activity,[11],85.83%
same,Activity,[2],Active
same,Activity,[12],Active
same,Activity,[3],inactive
same,Activity,[13],inactive
same,Activity,[14],Active
same,Activity,[15],inactive
same,Activity,[16],inactive
same,Activity,[17],Active
same,Activity,[18],Active
same,Activity,[7],inactive
same,EC50,[6],20 nM
CC(C)=CCC[C@]1(C)C=Cc2c(O)c3c(c(CC=C(C)C)c2O1)O[C@]12C(=C[C@@H]4CC1C(C)(C)O[C@@]2(C/C=C(/C)C(N)=O)C4=O)C3=O [GAMBOGIC AMIDE],Activity,[19],Active
same,Activity,[20],Active
same,Activity,[21],inactive
same,Activity,[22],inactive
same,Activity,[23],tde
same,Activity,[24],Dose-dependent effect
same,Activity,[1],Active
same,Activity,[25],Dose-dependent effect
same,Activity,[26],Active
same,Activity,[27],6.3%
same,Activity,[28],1.8%
same,Activity,[29],inactive
same,Activity,[30],inactive
same,Activity,[31],inactive
same,Activity,[32],inactive
same,Activity,[2],Active
same,Activity,[12],Active
same,Activity,[33],Dose-dependent effect
same,Activity,[3],Active
same,Activity,[34],Active
same,Activity,[35],Active
same,Activity,[36],Active
same,Activity,[37],Active
same,Activity,[38],Active
same,Activity,[13],Active
same,Activity,[39],Active
same,Activity,[40],Active
same,Activity,[41],Active
same,Activity,[17],Active
same,Activity,[18],Active
same,Activity,[4],Active
same,Activity,[5],Active
same,Activity,[42],Active
same,Activity,[43],Active
same,Activity,[44],Active
same,EC50,[6],5 nM
